The structures appear in SMILES notation. Values after ≈ are worked out from the molar mass of the structure shown. A value given as a limit tells only on which side of the number the result lay.

Drawing on ChEMBL document CHEMBL2040757, “New N-arylamino biquinoline derivatives: synthesis, antimicrobial, antituberculosis, and antimalarial evaluation” (Eur J Med Chem, 2012), this text covers MIC, IC50 and inhibition for 9 compounds.

One assay relates to Streptococcus pneumoniae. In words: Antibacterial activity against Streptococcus pneumoniae MTCC 1936 by broth microdilution method. The assay is classed as functional. The procedure, abridged: (§1)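 Broth microdilution per NCCLS, with serial dilutions in Mueller Hinton broth and DMSO as diluent. Tubes were incubated overnight at 37 °C. MIC was the lowest concentration giving no visible growth, with the control organism's MIC read to verify concentrations. Tubes without growth were subcultured overnight at 37 °C to judge bacteriostatic versus bactericidal action.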
A general note: In broth dilution the organism is exposed to a series of concentrations in liquid medium.

The subject of the next assay is Bacillus subtilis. In words: Antibacterial activity against Bacillus subtilis MTCC 441 by broth microdilution method. The assay is classed as functional. Summed up:
as §1

A further assay relates to Candida albicans. In words: Antifungal activity against Candida albicans MTCC 227 by broth microdilution method. The assay is classed as functional.
A further assay has as its system Clostridium tetani. In words: Antibacterial activity against Clostridium tetani MTCC 449 by broth microdilution method. The assay is classed as functional.
In another assay the test system is Plasmodium falciparum. Nature of the assay: Antimalarial activity against trophozoite stage of chloroquine-sensitive Plasmodium falciparum 3D7 infected in human erythrocytes after 48 hrs. The assay is classed as functional, organism-based. Conditions: 3D7, 48 h. Summed up: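 Parasites were kept in continuous culture in A+ human erythrocytes in RPMI with 10% human serum. Sorbitol-synchronized trophozoites at 1–2% parasitaemia and 2.5% haematocrit were exposed to serial dilutions (maximum 1 mg/ml; 0.02% final DMSO) for 48 h at 37 °C. Growth inhibition was measured; chloroquine and quinine served as positive controls. IC50 came from duplicate experiments.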

Another assay concerns Vibrio cholerae. Nature of the assay: Antibacterial activity against Vibrio cholerae MTCC 3906 by broth microdilution method. The assay is classed as functional.
Another assay relates to Salmonella typhi. In words: Antibacterial activity against Salmonella typhi MTCC 98 by broth microdilution method. The assay is classed as functional, Salmonella enterica subsp. enterica serovar Typhi. Particulars: Salmonella enterica.
For another assay, the system named is Escherichia coli. In words: Antibacterial activity against Escherichia coli MTCC 443 by broth microdilution method. The assay is classed as functional. Summed up: as §1
Assay [1] has as its system Mycobacterium tuberculosis. In words: Growth inhibition of Mycobacterium tuberculosis H37Rv at 6.25 ug/mL after 12 to 28 days relative to control. The assay is classed as functional.
In another assay the test system is Aspergillus fumigatus. In words: Antifungal activity against Aspergillus fumigatus MTCC 3008 by broth microdilution method. The assay is classed as functional.

Consider `CC1(C)CC(=O)C2=C(C1)N(Nc1ccc(F)cc1)C(N)=C(C#N)C2c1cc2cc(Cl)ccc2nc1Cl` (stereo not given), for which the MIC worked out at 200 µg/mL (≈ 383 µM) with Streptococcus pneumoniae; 100 µg/mL (≈ 191 µM) in the assay with Bacillus subtilis; 500 µg/mL (≈ 957 µM) in the assay with Candida albicans; 500 µg/mL (≈ 957 µM) with Clostridium tetani; 125 µg/mL (≈ 239 µM) in the assay on Vibrio cholerae; 500 µg/mL (≈ 957 µM) with Salmonella typhi. For the same compound, the MIC against Escherichia coli was 250 µg/mL (≈ 479 µM); in the assay on Aspergillus fumigatus it was greater than 1000 µg/mL. Besides, inhibition with Plasmodium falciparum was half-maximal at 0.154 µg/mL (≈ 0.295 µM) (IC50). In assay [1], this compound showed an inhibition at 6.25 µg/mL of 65%.

On to `COc1ccc2nc(Cl)c(C3C(C#N)=C(N)N(Nc4ccc(Br)cc4)C4=C3C(=O)CC(C)(C)C4)cc2c1` (stereo not given), for which the MIC against Streptococcus pneumoniae worked out at 250 µg/mL (≈ 432 µM); in the assay with Bacillus subtilis, 250 µg/mL (≈ 432 µM); against Candida albicans, 1000 µg/mL (≈ 1730 µM); against Clostridium tetani, 200 µg/mL (≈ 345 µM); against Vibrio cholerae, 200 µg/mL (≈ 345 µM); against Salmonella typhi, 125 µg/mL (≈ 216 µM). Moreover, the figures for the MIC in the assay with Escherichia coli and in the assay with Aspergillus fumigatus were 200 µg/mL (≈ 345 µM) and 500 µg/mL (≈ 864 µM), respectively. In the assay with Plasmodium falciparum, this compound returned an IC50 of 0.014 µg/mL (≈ 0.0242 µM). This compound also yielded an inhibition at 6.25 µg/mL in assay [1] of 17%.

Regarding `COc1ccc(NN2C(N)=C(C#N)C(c3cc4cc(Cl)ccc4nc3Cl)C3=C2CC(C)(C)CC3=O)cc1` (stereo not given), the MIC against Streptococcus pneumoniae was found to be 250 µg/mL (≈ 468 µM); in the assay on Bacillus subtilis it was 250 µg/mL (≈ 468 µM); against Candida albicans, 100 µg/mL (≈ 187 µM); with Clostridium tetani, 200 µg/mL (≈ 374 µM); in the assay on Vibrio cholerae, 250 µg/mL (≈ 468 µM); in the assay with Salmonella typhi, 200 µg/mL (≈ 374 µM). Further, the values for the MIC with Escherichia coli and in the assay with Aspergillus fumigatus were 250 µg/mL (≈ 468 µM) and greater than 1000 µg/mL, respectively. The IC50 in the assay with Plasmodium falciparum turned out to be 0.026 µg/mL (≈ 0.0486 µM). In addition, 6.25 µg/mL produced 22% inhibition in assay [1].

As for `CC1(C)CC(=O)C2=C(C1)N(Nc1ccc(Cl)cc1)C(N)=C(C#N)C2c1cc2cc(Cl)ccc2nc1Cl` (stereo not given), the MIC against Streptococcus pneumoniae is 200 µg/mL (≈ 371 µM); with Bacillus subtilis, 200 µg/mL (≈ 371 µM); against Candida albicans, greater than 1000 µg/mL; against Clostridium tetani it was 200 µg/mL (≈ 371 µM); in the assay on Vibrio cholerae, 100 µg/mL (≈ 186 µM); in the assay on Salmonella typhi, 100 µg/mL (≈ 186 µM). Further, the MIC is 62.5 µg/mL (≈ 116 µM) in the assay with Escherichia coli and greater than 1000 µg/mL with Aspergillus fumigatus. Moreover, the IC50 with Plasmodium falciparum was determined as 0.028 µg/mL (≈ 0.052 µM). Besides, at 6.25 µg/mL the inhibition in assay [1] was 87%.

On to `Cc1ccc2nc(Cl)c(C3C(C#N)=C(N)N(Nc4ccccc4)C4=C3C(=O)CC(C)(C)C4)cc2c1` (stereo not given), for which the MIC came out at 250 µg/mL (≈ 517 µM) against Streptococcus pneumoniae; 500 µg/mL (≈ 1030 µM) with Bacillus subtilis; 500 µg/mL (≈ 1030 µM) against Candida albicans; 500 µg/mL (≈ 1030 µM) with Clostridium tetani; 250 µg/mL (≈ 517 µM) in the assay with Vibrio cholerae; 200 µg/mL (≈ 413 µM) against Salmonella typhi. Besides, the MIC against Escherichia coli is 100 µg/mL (≈ 207 µM); in the assay on Aspergillus fumigatus, greater than 1000 µg/mL. In the assay with Plasmodium falciparum, the IC50 worked out at 0.15 µg/mL (≈ 0.31 µM). The same compound had an inhibition at 6.25 µg/mL in assay [1] of 12%.

Consider `COc1ccc(NN2C(N)=C(C#N)C(c3cc4cc(OC)ccc4nc3Cl)C3=C2CC(C)(C)CC3=O)cc1` (stereo not given), for which the MIC in the assay with Streptococcus pneumoniae is 25 µg/mL (≈ 47.2 µM); against Bacillus subtilis, 200 µg/mL (≈ 377 µM); against Candida albicans it was 500 µg/mL (≈ 943 µM); in the assay on Clostridium tetani, 200 µg/mL (≈ 377 µM); against Vibrio cholerae, 62.5 µg/mL (≈ 118 µM); in the assay on Salmonella typhi, 50 µg/mL (≈ 94.3 µM). Also, the values for the MIC against Escherichia coli and in the assay with Aspergillus fumigatus were 100 µg/mL (≈ 189 µM) and 500 µg/mL (≈ 943 µM), respectively. The compound further displayed an IC50 in the assay with Plasmodium falciparum of 0.019 µg/mL (≈ 0.0358 µM). In addition, the inhibition at 6.25 µg/mL in assay [1] turned out to be 7%.

With `CC1(C)CC(=O)C2=C(C1)N(Nc1ccc(F)cc1)C(N)=C(C#N)C2c1cc2ccccc2nc1Cl` (stereo not given), the MIC in the assay on Streptococcus pneumoniae was found to be 500 µg/mL (≈ 1020 µM); against Bacillus subtilis, 500 µg/mL (≈ 1020 µM); against Candida albicans it was 1000 µg/mL (≈ 2050 µM); with Clostridium tetani, 200 µg/mL (≈ 410 µM); in the assay on Vibrio cholerae it was 200 µg/mL (≈ 410 µM); against Salmonella typhi, 200 µg/mL (≈ 410 µM). Further, the MIC amounted to 200 µg/mL (≈ 410 µM) against Escherichia coli and 1000 µg/mL (≈ 2050 µM) against Aspergillus fumigatus. In addition, the IC50 in the assay with Plasmodium falciparum is 0.027 µg/mL (≈ 0.0553 µM). This compound also registered an inhibition at 6.25 µg/mL in assay [1] of 62%.

Consider `COc1ccc2nc(Cl)c(C3C(C#N)=C(N)N(Nc4ccc(F)cc4)C4=C3C(=O)CC(C)(C)C4)cc2c1` (stereo not given), for which the MIC in the assay on Streptococcus pneumoniae amounted to 200 µg/mL (≈ 386 µM); in the assay with Bacillus subtilis it was 250 µg/mL (≈ 483 µM); against Candida albicans, 250 µg/mL (≈ 483 µM); in the assay on Clostridium tetani, 500 µg/mL (≈ 965 µM); against Vibrio cholerae, 100 µg/mL (≈ 193 µM); in the assay with Salmonella typhi, 125 µg/mL (≈ 241 µM). Besides, the MIC against Escherichia coli is 125 µg/mL (≈ 241 µM); against Aspergillus fumigatus it was 500 µg/mL (≈ 965 µM). In the assay with Plasmodium falciparum, the half-inhibitory concentration (IC50) was found to be 0.25 µg/mL (≈ 0.483 µM). Moreover, testing at 6.25 µg/mL in [1] gave an inhibition of 22%.

For `Cc1ccc(NN2C(N)=C(C#N)C(c3cc4cc(C)ccc4nc3Cl)C3=C2CC(C)(C)CC3=O)cc1` (stereo not given), the minimal inhibitory concentration (MIC) in the assay on Streptococcus pneumoniae came to 200 µg/mL (≈ 402 µM); in the assay on Bacillus subtilis, 200 µg/mL (≈ 402 µM); against Candida albicans, 500 µg/mL (≈ 1000 µM); with Clostridium tetani, 250 µg/mL (≈ 502 µM); against Vibrio cholerae, 500 µg/mL (≈ 1000 µM); against Salmonella typhi, 500 µg/mL (≈ 1000 µM). Moreover, the MIC with Escherichia coli and against Aspergillus fumigatus was 500 µg/mL (≈ 1000 µM) each time. Besides, 0.22 µg/mL (≈ 0.442 µM) corresponded to half-maximal inhibition in the assay with Plasmodium falciparum (IC50). The inhibition at 6.25 µg/mL in assay [1] stood at 32%.

The term MIC denotes the least concentration at which growth counts as inhibited. High values mean a need for much substance, low ones inhibition by little substance. What is called IC50 is the concentration at which inhibition is half-maximal. One may read the inhibition as how much of the control response was suppressed. Higher therefore signals strong suppression.
